Activity calls are given as the source filed them. No cut-off for these calls is given here. Numbered stars: 1 amine (or outer) side, 2 acyl side, 3 side chain; on linkers, the order of the positions; unused ones are H or OH. Bridge positions count the residues as written; N and C are the ends. Square brackets hold non-standard residues; d marks the D form. Peptide text beside a SMILES is read from it. * marks the point of attachment. X2 = O=C(O)CN1CCN(CC(=O)O)CCN(CC(=O)NCCN2C(=O)CC(*)C2=O)CC1; X1 = NC(=O)[C@H]1CC[C@H](CN2C(=O)CC(*)C2=O)CC1; Succinimide(1-Et,3-yl) = CCN1C(=O)CC(*)C1=O; βAsp = O=C(O)[C@H](CC(=O)[*:2])N[*:1]
Tests used:
Integrin alpha-V/beta-3 [1] = target: T1, Integrin alpha-V/beta-3 (Homo sapiens, UniProt P05106+P06756); test: Allosteric activation of integrin alphaVbeta3 receptor in human MSR3 […] assessed as increase in anti-beta3 LIBS integrin antibody AP5 binding at 500 uM incubated for 90 mins by flow cytometry; format: cell-based; details: 1.5 h
Integrin alpha-V/beta-3 [2] = target: T1, Integrin alpha-V/beta-3; test: Binding affinity to human integrin alphaVbeta3 receptor using acetyl-CisoDGRCGVRSSSRTPSDKY-bio probe and streptavidin-peroxidase conjugate incubated for 3 hrs by competitive binding assay; format: protein-complex assay
Summary of the method: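 Ki reported with its standard error from several independent experiments, each run in duplicate. Groups were compared by one-way ANOVA with Dunnett's post-test.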

Integrin alpha-V/beta-3 [3] = target: T1, Integrin alpha-V/beta-3; test: Binding affinity to integrin alphaVbeta3 receptor in human MSR3 cell membranes assessed as change in STD spectra incubated for 2 hrs by NMR spectroscopy relative to untreated control
Summary of the method: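 Saturation transfer difference NMR used ligand at 1 mM with native membranes prepared from MSR3 melanoma cells (75-125 x10^6 cells). These cells express high αvβ3, as checked by FACS. Ligand protons nearest the receptor were identified from transferred saturation.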

Integrin alpha-V/beta-3 [4] = target: T1, Integrin alpha-V/beta-3; test: Binding affinity to integrin alphaVbeta3 receptor in human MSR3 cell membranes incubated for 2 hrs by Tr-NOESY NMR spectroscopy
Integrin alpha-V/beta-3 [5] = target: T1, Integrin alpha-V/beta-3; test: Allosteric activation of integrin alphaVbeta3 receptor in human MSR3 […] assessed as increase in anti-beta3 LIBS integrin antibody AP5 binding at 5 uM incubated for 90 mins by flow cytometry; format: cell-based; details: 1.5 h
Integrin alpha-V/beta-3 [6] = target: T1, Integrin alpha-V/beta-3; test: Binding affinity to integrin alphaVbeta3 receptor in EDTA pre-treated human MSR3 cell membranes incubated for 2 hrs by NMR spectroscopy
Summary of the method: (§1)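 Ligand (1 mM) NMR-observed with native membranes prepared from human melanoma MSR3 cells (75-125 x10^6 cells), whose high αvβ3 expression was confirmed by FACS. Line 1 used saturation transfer difference (STD) to map the ligand protons closest to the receptor. Line 2 used transferred NOE, comparing NOEs with and without membranes.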

Integrin alpha-V/beta-3 [7] = target: T1, Integrin alpha-V/beta-3; test: Binding affinity to integrin alphaVbeta3 receptor in EDTA pre-treated human MSR3 cell membranes incubated for 2 hrs by Tr-NOESY NMR spectroscopy; summary of the method: as §1
Integrin alpha-V/beta-3 [8] = target: T1, Integrin alpha-V/beta-3; test: Allosteric activation of integrin alphaVbeta3 receptor in human MSR3 […] assessed as increase in monoclonal antibody LM609 binding at 500 uM incubated for 90 mins by flow cytometry; format: cell-based; details: 1.5 h

Structure (SMILES) | Activity (Integrin alpha-V/beta-3 [1]) | Ki (Integrin alpha-V/beta-3 [2]) [nM] | other results
N=C(N)NCCC[C@@H]1NC(=O)CNC(=O)C[C@@H](C(=O)O)NC(=O)CNC(=O)[C@H](CS)NC(c2ccccc2)C(=O)NC1=O (stereo not given in full) | Not Active | – | –
N=C(N)NCCC[C@@H]1NC(=O)CNC(=O)C[C@@H](C(=O)O)NC(=O)[C@H](CS)NCC(=O)NC(=O)C(c2ccccc2)NC1=O (stereo not given in full) | Not Active | – | –
N=C(N)NCCC[C@@H]1NC(=O)CNC(=O)C[C@@H](C(=O)O)NC(=O)CNC(=O)[C@H](CSC2CC(=O)N(C[C@H]3CC[C@H](C(N)=O)CC3)C2=O)NC(=O)CNC1=O (stereo not given in full) (GRGC(X1)GD-OH; lactam N-6) | Not Active | 19.9 | Activity (Integrin alpha-V/beta-3 [3]): > 50%; Activity (Integrin alpha-V/beta-3 [4]): > 50%; Activity (Integrin alpha-V/beta-3 [6]): inactive; Activity (Integrin alpha-V/beta-3 [7]): inactive; Activity (Integrin alpha-V/beta-3 [5]): Not Active
N=C(N)NCCC[C@@H]1NC(=O)CNC(=O)C[C@@H](C(=O)O)NC(=O)CNC(=O)[C@H](CSC2CC(=O)N(CCNC(=O)CN3CCN(CC(=O)O)CCN(CC(=O)O)CC3)C2=O)NC(=O)CNC1=O (stereo not given in full) (GRGC(X2)GD-OH; lactam N-6) | Not Active | 21.6 | Activity (Integrin alpha-V/beta-3 [5]): Not Active
N=C(N)NCCC[C@@H]1NC(=O)CNC(=O)C[C@@H](C(=O)O)NC(=O)CNC(=O)[C@H](CS)NC(=O)CNC1=O (GRGCGD-OH; lactam N-6) | Not Active | – | Activity (Integrin alpha-V/beta-3 [8]): Not Active
N=C(N)NCCC[C@@H]1NC(=O)CNC(=O)[C@H](CC(=O)O)NC(=O)[C@@H](N)CSSC[C@@H](C(=O)O)NC1=O (H-CDGRC-OH; disulfide 1-5) | – | – | Activity (Integrin alpha-V/beta-3 [3]): inactive; Activity (Integrin alpha-V/beta-3 [4]): inactive
N=C(N)NCCC[C@@H]1NC(=O)CNC(=O)C[C@@H](C(=O)O)NC(=O)[C@@H](N)CSSC[C@@H](C(=O)O)NC1=O (H-C[βAsp]GRC-OH; disulfide 1-5) | Not Active | – | –
N=C(N)NCCC[C@@H]1NC(=O)[C@H](CS)NC(=O)[C@@H](Cc2ccccc2)NC(=O)[C@H](CC(=O)O)NC(=O)CNC1=O (cyclo(RGD[dF]C)) | – | 6.3 | –

Now from value to compound, other results behind:

Activity (Integrin alpha-V/beta-3 [1]) | Ki (Integrin alpha-V/beta-3 [2]) [nM] | Structure (SMILES) | other results
Not Active | 26.5 | CCN1C(=O)CC(SC[C@@H]2NC(=O)CNC(=O)[C@H](CCCNC(=N)N)NC(=O)CNC(=O)C[C@@H](C(=O)O)NC(=O)CNC2=O)C1=O (stereo not given in full) (GRGC(Succinimide(1-Et,3-yl))GD-OH; lactam N-6) | Activity (Integrin alpha-V/beta-3 [3]): > 50%; Activity (Integrin alpha-V/beta-3 [4]): > 50%; Activity (Integrin alpha-V/beta-3 [5]): Not Active
Not Active | – | N=C(N)NCCC[C@@H]1NC(=O)CNC(=O)C[C@@H](C(=O)O)NC(=O)[C@H](CS)NC(=O)CNC1=O (GRGCD-OH; lactam N-5) | –
Not Active | – | N=C(N)NCCC[C@@H]1NC(=O)CNC(=O)C[C@@H](C(=O)O)NC(=O)[C@H](CS)NC(=O)CNC(=O)CNC1=O (GRGGCD-OH; lactam N-6) | –
